# ChEMBL document CHEMBL1140818, “Triazole derivatives as non-nucleoside inhibitors of HIV-1 reverse transcriptase--structure-activity relationships and crystallographic analysis” (Bioorg Med Chem Lett, 2008)
# What was measured:
# [1] = system: Human immunodeficiency virus 1; experiment: Antiviral activity against HIV1 in MT4 cells; format: functional, organism-based; conditions: Human immunodeficiency virus 1, MT4
# Outline: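 HIV-1 infectivity assay in MT-4 cells over 5 days, with virus-induced cell death as the read-out. EC50 is the mean of at least two independent experiments.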
# [2] = Selectivity index, ratio of EC50 for MT4 cells to EC50 for HIV1; format: cell-based; conditions: human; for Selectivity index: mt4; for selectivity ratio: MT4 cells, read-out: Selectivity index
# Outline: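 Ratio of the cytotoxicity EC50 to the antiviral EC50, both from the 5-day MT-4 assay with virus-induced cell death as the antiviral read-out. Values are means of at least two independent experiments.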
# [3] = Partition coefficient, log D of the compound; format: physicochemical; conditions: octanol/water
EC50 [1],logD [3],Structure (SMILES),Selectivity index [2],selectivity ratio [2]
> 100 µM,–,c1ccc(CCSc2nnc(-c3ccsc3)n2Cc2ccccc2)cc1,Not Active,–
–,–,c1ccc(Cn2c(SCc3ccccn3)nnc2-c2ccsc2)cc1,Not Active,–
41.5 µM,–,c1ccc(Cn2c(SCc3ccncc3)nnc2-c2ccsc2)cc1,–,1
51.1 µM,–,Clc1ccc(CSc2nnc(-c3ccsc3)n2Cc2ccccc2)cc1,–,≤ 1
> 100 µM,–,c1ccc(CSc2nnc(-c3cccs3)n2-c2ccccc2)cc1,Not Active,–
> 100 µM,–,c1ccc(CCn2c(SCc3ccccc3)nnc2-c2cccs2)cc1,Not Active,–
3.45 µM,–,Clc1cccc(Cl)c1CSc1nnc(-c2cccs2)n1Cc1ccccc1,–,1.7
2.4 µM,–,Clc1ccc(CSc2nnc(-c3cccs3)n2Cc2ccccc2)cc1Cl,–,3.1
> 100 µM,–,Clc1ccc(Cn2c(SCc3ccccc3)nnc2-c2cccs2)cc1,–,–
> 100 µM,–,Clc1ccc(Cn2c(SCc3ccccc3)nnc2-c2cccs2)cc1Cl,Not Active,–
> 100 µM,–,CCCCCCSc1nnc(-c2ccsc2)n1Cc1ccccc1,Not Active,–
23.5 µM,–,Cc1nnc(SCc2ccccc2)n1Cc1ccccc1,–,2
4.6 µM,–,c1ccc(CSc2nnc(-c3ccco3)n2Cc2ccccc2)cc1,–,5.2
> 100 µM,–,c1ccc(CSc2nnc(Cc3cccs3)n2Cc2ccccc2)cc1,Not Active,–
2.85 µM,–,Clc1ccccc1-c1nnc(SCc2ccccc2)n1Cc1ccccc1,–,2.9
> 100 µM,–,CSc1nnc(-c2cccs2)n1Cc1ccccc1,Not Active,–
> 100 µM,–,CCCCCCSc1nnc(-c2cccs2)n1Cc1ccccc1,Not Active,–
23.5 µM,–,N#Cc1ccc(CSc2nnc(-c3cccs3)n2Cc2ccccc2)cc1,–,< 1
0.44 µM,–,Clc1ccccc1CSc1nnc(-c2cccs2)n1Cc1ccccc1,–,35.2
> 100 µM,–,N#Cc1ccc(CSc2nnc(-c3ccsc3)n2Cc2ccccc2)cc1,Not Active,–
0.73 µM,–,Clc1cccc(CSc2nnc(-c3cccs3)n2Cc2ccccc2)c1Cl,–,9.1
0.131 µM,–,Clc1ccccc1CSc1nnc(-c2ccsc2)n1Cc1ccccc1,–,62
3.3 µM,–,Clc1ccc(CSc2nnc(-c3ccsc3)n2Cc2ccccc2)c(Cl)c1,–,2.9
8.95 µM,–,Clc1ccc(Cl)c(CSc2nnc(-c3ccsc3)n2Cc2ccccc2)c1,–,1.6
28.5 µM,–,c1ccc(CCSc2nnc(-c3cccs3)n2Cc2ccccc2)cc1,–,≤ 1

EC50 [1],logD [3],Structure (SMILES),Selectivity index [2],selectivity ratio [2]
8.3 µM,–,c1ccc(Cn2c(SCc3cccnc3)nnc2-c2cccs2)cc1,–,6
> 100 µM,–,Clc1cccc(Cl)c1CSc1nnc(-c2ccsc2)n1Cc1ccccc1,Not Active,–
0.58 µM,–,c1ccc(Cn2c(SCc3ccc4ccccc4c3)nnc2-c2ccsc2)cc1,–,11.1
> 100 µM,–,Cn1c(SCc2ccccc2)nnc1-c1cccs1,Not Active,–
4.8 µM,–,c1ccc(Cn2c(SCc3ccncc3)nnc2-c2cccs2)cc1,–,15
3 µM,–,COc1ccc(CSc2nnc(-c3cccs3)n2Cc2ccccc2)cc1,–,3.8
3.7 µM,3.5,c1ccc(CSc2nnc(-c3cccs3)n2Cc2ccccc2)cc1,–,8
1.6 µM,–,Clc1cccc(CSc2nnc(-c3ccsc3)n2Cc2ccccc2)c1,–,6.3
> 100 µM,–,COc1ccc(Cn2c(SCc3ccccc3)nnc2-c2cccs2)cc1,Not Active,–
8.3 µM,–,c1ccc(Cn2c(SCc3ccccn3)nnc2-c2cccs2)cc1,–,5
2 µM,–,Clc1ccc(CSc2nnc(-c3cccs3)n2Cc2ccccc2)cc1,–,5.7
> 100 µM,–,c1ccc(CSc2nnc(-c3cc4ccccc4s3)n2Cc2ccccc2)cc1,Not Active,–
1 µM,–,Clc1ccc(Cl)c(CSc2nnc(-c3cccs3)n2Cc2ccccc2)c1,–,7.9
1.7 µM,–,c1ccc(Cn2c(SCc3ccc4ccccc4c3)nnc2-c2cccs2)cc1,–,5.9
23 µM,–,c1ccc(Cn2c(SCc3cccnc3)nnc2-c2ccsc2)cc1,–,2
1.7 µM,–,Clc1cccc(CSc2nnc(-c3cccs3)n2Cc2ccccc2)c1,–,5.3
5.8 µM,–,COc1ccc(CSc2nnc(-c3ccsc3)n2Cc2ccccc2)cc1,–,1
1.1 µM,–,Clc1ccc(CSc2nnc(-c3cccs3)n2Cc2ccccc2)c(Cl)c1,–,7.7
> 100 µM,–,CSc1nnc(-c2ccsc2)n1Cc1ccccc1,Not Active,–
9.2 µM,–,c1ccc(CSc2nnc(-c3ccsc3)n2Cc2ccccc2)cc1,–,2
4.7 µM,–,Clc1ccc(CSc2nnc(-c3ccsc3)n2Cc2ccccc2)cc1Cl,–,1.2
10.5 µM,–,c1ccc(CSc2nnc(-c3ccccc3)n2Cc2ccccc2)cc1,–,1.1
1.3 µM,–,Clc1cccc(CSc2nnc(-c3ccsc3)n2Cc2ccccc2)c1Cl,–,5
–,–,"O=C1Nc2ccc(Cl)cc2C(C#CC2CC2)(C(F)(F)F)O1 (single isomer, unassigned) [EFAVIRENZ]",–,> 6000
